ChEMBL document CHEMBL1156339, “A virtual screening hit reveals new possibilities for developing group III metabotropic glutamate receptor agonists” (J Med Chem, 2010)
The source made the active and inactive calls. No cut-off for these calls is given here.

What follows are molecules tested against T1, Metabotropic glutamate receptor 4 (Rattus norvegicus, UniProt P31423) (assay: Agonist activity at rat mGlu4 receptor expressed in HEK293 cells co-transfected with G-protein alpha and EAAC1 assessed as increase in intracellular inositol phosphate accumulation after 1 hr by scintillation counting).
T1 sequence (P31423 whole entry): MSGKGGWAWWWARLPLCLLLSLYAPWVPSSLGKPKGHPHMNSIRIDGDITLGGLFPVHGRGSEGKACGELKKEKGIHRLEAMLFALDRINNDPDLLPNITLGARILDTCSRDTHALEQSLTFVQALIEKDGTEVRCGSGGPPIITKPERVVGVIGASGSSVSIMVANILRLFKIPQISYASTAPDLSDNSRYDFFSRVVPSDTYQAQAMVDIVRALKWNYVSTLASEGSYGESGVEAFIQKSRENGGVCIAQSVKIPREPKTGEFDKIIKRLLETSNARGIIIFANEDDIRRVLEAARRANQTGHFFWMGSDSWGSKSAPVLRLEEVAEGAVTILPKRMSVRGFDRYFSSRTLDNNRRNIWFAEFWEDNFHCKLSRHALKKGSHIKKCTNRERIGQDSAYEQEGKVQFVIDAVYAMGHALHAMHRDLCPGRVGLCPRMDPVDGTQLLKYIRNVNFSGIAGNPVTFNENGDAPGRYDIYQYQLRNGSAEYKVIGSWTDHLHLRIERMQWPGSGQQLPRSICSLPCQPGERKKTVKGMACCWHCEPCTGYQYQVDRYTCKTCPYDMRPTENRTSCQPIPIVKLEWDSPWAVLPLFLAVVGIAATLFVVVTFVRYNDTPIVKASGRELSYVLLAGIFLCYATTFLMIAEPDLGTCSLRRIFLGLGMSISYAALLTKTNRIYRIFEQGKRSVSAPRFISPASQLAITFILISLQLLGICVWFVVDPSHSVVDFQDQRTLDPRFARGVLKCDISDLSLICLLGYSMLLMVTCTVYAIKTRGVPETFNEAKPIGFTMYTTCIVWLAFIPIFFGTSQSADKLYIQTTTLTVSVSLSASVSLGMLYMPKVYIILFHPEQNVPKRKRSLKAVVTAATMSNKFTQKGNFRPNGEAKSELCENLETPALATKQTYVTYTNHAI
Format: functional, cell-based
Method in brief: (§1)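 Rat receptor, chimeric G-protein alpha subunit and EAAC1 electroporated into HEK293 cells and grown 24 h in polyornithine-coated plates in glutamate/glutamine-free medium. Labelled overnight with 3H-myoinositol from 6 h post-transfection. Ambient glutamate degraded with glutamate-pyruvate transaminase, then agonist applied 30 min. Lysis 1 h in cold 0.1 M formic acid. 3H-IP isolated on Dowex and counted. IP normalised to IP plus membrane radioactivity, triplicate; mean ± SEM of n experiments.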

SMILES	EC50 [µM]
N[C@@H](CCP(=O)(O)CC(Cl)C(=O)O)C(=O)O (stereo not given in full)	3.8
NC(CCP(=O)(O)C(CC(=O)O)C(=O)O)C(=O)O (stereo not given)	47
N[C@@H](CCP(=O)(O)/C=C/C(=O)O)C(=O)O	3
N[C@@H](CCP(=O)(O)CCCC(=O)O)C(=O)O	11.4
N[C@@H](CCP(=O)(O)CCP(=O)(O)O)C(=O)O	88
N[C@@H](CCP(=O)(O)O)C(=O)O	0.096
N[C@@H](CCP(=O)(O)CC(=O)O)C(=O)O	2.4
CC(CP(=O)(O)CC[C@H](N)C(=O)O)C(=O)O (stereo not given in full)	12.1
N[C@@H](CCP(=O)(O)C(O)C1CC1C(=O)O)C(=O)O (single isomer, unassigned)	18
NC(CCP(=O)(O)CCC(=O)O)C(=O)O (racemic)	7.1
N[C@@H](CCP(=O)(O)CC(CC(=O)O)C(=O)O)C(=O)O (stereo not given in full)	4.6
N[C@@]1(C(=O)O)C[C@H](C(=O)O)[C@H](C(=O)O)C1	1.74
N[C@@H](CCP(=O)(O)C(CC(=O)O)C(F)(F)F)C(=O)O (stereo not given in full)	26

The molecules below were run against Metabotropic glutamate receptor 4 (Rattus norvegicus) (UniProt P31423) (assay: Agonist activity at rat mGlu4 receptor expressed in HEK293 cells co-transfected with G-protein alpha and EAAC1 assessed as increase in intracellular inositol phosphate accumulation […] by scintillation counting in presence of DCG4).
Chain of Metabotropic glutamate receptor 4 (Rattus norvegicus) (P31423 whole entry): as above
Format: functional, cell-based

Activity	SMILES
Dose-dependent effect	NC(CCP(=O)(O)CCC(=O)O)C(=O)O (racemic)

What follows are molecules tested against Metabotropic glutamate receptor 7 (Rattus norvegicus) (UniProt P35400) (assay: (§2) Agonist activity at rat mGlu7 receptor expressed in HEK293 cells co-transfected with G-protein alpha and EAAC1 assessed as increase in intracellular inositol phosphate accumulation […] by scintillation counting).
Format: functional, cell-based
Method in brief: (§3)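 Rat mGlu7 was transiently electroporated into HEK293 cells with a chimeric Gα subunit and EAAC1 and grown in glutamate/glutamine-free medium. Cells were labelled overnight with ³H-myoinositol from 6 h post-transfection, and ambient glutamate was removed with glutamate-pyruvate transaminase. Agonist was applied for 30 min, then cells were lysed 1 h in cold 0.1 M formic acid. ³H-IP was isolated on Dowex resin and eluted with 4 M formate for scintillation counting, with IP normalised to IP plus membrane counts. Triplicate points.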

SMILES	Activity
N[C@@H](CCP(=O)(O)CC(=O)O)C(=O)O	inactive

What follows are molecules tested against T2, Metabotropic glutamate receptor 7 (Rattus norvegicus, UniProt P35400) (assay: as §2).
Format: functional, cell-based
Method in brief: as §3

SMILES	EC50 [µM]
N[C@@H](CCP(=O)(O)O)C(=O)O	306
N[C@@]1(C(=O)O)C[C@H](C(=O)O)[C@H](C(=O)O)C1	280

What follows are molecules tested against T3, Metabotropic glutamate receptor 6 (Rattus norvegicus, UniProt P35349) (assay: Agonist activity at rat mGlu6 receptor expressed in HEK293 cells co-transfected with G-protein alpha and EAAC1 assessed as increase in intracellular inositol phosphate accumulation after 1 hr by scintillation counting).
T3 sequence (P35349 whole entry): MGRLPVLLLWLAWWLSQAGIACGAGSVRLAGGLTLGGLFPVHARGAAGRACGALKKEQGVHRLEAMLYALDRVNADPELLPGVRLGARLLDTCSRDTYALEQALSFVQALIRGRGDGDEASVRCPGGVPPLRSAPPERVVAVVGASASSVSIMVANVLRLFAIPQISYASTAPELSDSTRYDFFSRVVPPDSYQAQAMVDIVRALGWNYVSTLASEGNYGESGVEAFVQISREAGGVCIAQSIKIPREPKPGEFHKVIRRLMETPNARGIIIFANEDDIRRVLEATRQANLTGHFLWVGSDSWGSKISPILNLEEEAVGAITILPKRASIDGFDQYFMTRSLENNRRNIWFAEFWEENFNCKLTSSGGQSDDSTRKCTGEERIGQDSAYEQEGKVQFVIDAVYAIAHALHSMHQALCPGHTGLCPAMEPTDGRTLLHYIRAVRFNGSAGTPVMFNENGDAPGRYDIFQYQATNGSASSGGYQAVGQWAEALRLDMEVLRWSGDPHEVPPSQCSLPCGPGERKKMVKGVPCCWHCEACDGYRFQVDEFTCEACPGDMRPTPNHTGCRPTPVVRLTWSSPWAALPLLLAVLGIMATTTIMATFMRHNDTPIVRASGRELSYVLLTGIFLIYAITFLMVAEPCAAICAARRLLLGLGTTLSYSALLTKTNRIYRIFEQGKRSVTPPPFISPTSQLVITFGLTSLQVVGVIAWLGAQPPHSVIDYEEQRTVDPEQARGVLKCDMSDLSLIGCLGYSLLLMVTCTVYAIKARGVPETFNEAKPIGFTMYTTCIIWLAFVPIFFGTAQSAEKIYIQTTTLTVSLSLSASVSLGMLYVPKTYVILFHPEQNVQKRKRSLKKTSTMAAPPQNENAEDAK
Format: functional, cell-based
Method in brief: as §1

SMILES	EC50 [µM]
NC(CCP(=O)(O)C(CC(=O)O)C(=O)O)C(=O)O (stereo not given)	113
N[C@@H](CCP(=O)(O)CCCC(=O)O)C(=O)O	> 100
N[C@@H](CCP(=O)(O)O)C(=O)O	3.3
N[C@@H](CCP(=O)(O)CC(=O)O)C(=O)O	131
NC(CCP(=O)(O)CCC(=O)O)C(=O)O (racemic)	32
N[C@@H](CCP(=O)(O)CC(CC(=O)O)C(=O)O)C(=O)O (stereo not given in full)	115
N[C@@]1(C(=O)O)C[C@H](C(=O)O)[C@H](C(=O)O)C1	10.6

Each molecule was assayed against Metabotropic glutamate receptor 2 (Rattus norvegicus) (UniProt P31421) (assay: Agonist activity at rat mGlu2 receptor expressed in HEK293 cells assessed as increase in intracellular calcium level at 100 uM after 1 hr by fluorescence microplate reader).
Chain of Metabotropic glutamate receptor 2 (Rattus norvegicus) (P31421 19-872 limits assumed): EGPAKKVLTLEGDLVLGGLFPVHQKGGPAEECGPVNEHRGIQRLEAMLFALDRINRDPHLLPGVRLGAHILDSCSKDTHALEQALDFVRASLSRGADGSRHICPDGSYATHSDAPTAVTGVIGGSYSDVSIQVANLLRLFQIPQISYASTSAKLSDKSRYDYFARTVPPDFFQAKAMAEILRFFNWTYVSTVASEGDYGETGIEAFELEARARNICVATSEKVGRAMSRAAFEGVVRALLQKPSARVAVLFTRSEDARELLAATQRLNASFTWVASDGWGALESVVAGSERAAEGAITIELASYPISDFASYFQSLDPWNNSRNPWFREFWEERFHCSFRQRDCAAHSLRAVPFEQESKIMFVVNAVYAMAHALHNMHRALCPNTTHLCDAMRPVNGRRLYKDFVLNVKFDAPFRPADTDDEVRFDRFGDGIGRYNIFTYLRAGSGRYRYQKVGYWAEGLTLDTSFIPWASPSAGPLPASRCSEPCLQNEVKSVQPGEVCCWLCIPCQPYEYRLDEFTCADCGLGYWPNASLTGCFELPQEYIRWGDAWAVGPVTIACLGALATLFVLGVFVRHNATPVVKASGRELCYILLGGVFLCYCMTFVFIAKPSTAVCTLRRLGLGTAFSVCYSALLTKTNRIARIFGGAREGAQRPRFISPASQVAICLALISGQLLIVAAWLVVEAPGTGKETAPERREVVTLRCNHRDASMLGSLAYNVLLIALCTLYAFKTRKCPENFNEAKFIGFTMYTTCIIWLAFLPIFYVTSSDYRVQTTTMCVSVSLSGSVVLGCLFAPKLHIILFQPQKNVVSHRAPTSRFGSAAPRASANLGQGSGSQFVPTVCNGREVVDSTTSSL
Format: functional, cell-based
Method in brief: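 Rat mGlu2 transiently electroporated into HEK293 cells with EAAC1. Fluo-4 AM loaded 1 h at 37 °C in HBSS with 2.5 mM probenecid. Agonist applied at 100 μM after 20 s of recording, with DCG-IV 100 μM as reference. Fluorescence read at ex 485/em 525 nm.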

SMILES	Activity
N[C@@H](CCP(=O)(O)CC(Cl)C(=O)O)C(=O)O (stereo not given in full)	Active
N[C@@H](CCP(=O)(O)/C=C/C(=O)O)C(=O)O	Active
N[C@@H](CCP(=O)(O)CCCC(=O)O)C(=O)O	inactive
N[C@@H](CCP(=O)(O)CC(=O)O)C(=O)O	Active
NC(CCP(=O)(O)CCC(=O)O)C(=O)O (racemic)	Active
N[C@@H](CCP(=O)(O)CC(CC(=O)O)C(=O)O)C(=O)O (stereo not given in full)	inactive

These molecules were tested against T1, Metabotropic glutamate receptor 4 (assay: Agonist activity at rat mGlu4 receptor expressed in HEK293 cells co-transfected with G-protein alpha and EAAC1 assessed as increase in intracellular calcium level after 1 hr by fluorescence microplate reader).
Format: functional, cell-based
Method in brief: (§4)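 HEK293 cells electroporated with rat receptor plus chimeric G-protein alpha subunit and EAAC1, grown 24 h in polyornithine-coated plates in glutamate/glutamine-free medium. Cells loaded 1 h at 37 °C with Fluo-4 AM in HBSS with 2.5 mM probenecid, washed. Agonist added after 20 s of recording. Fluorescence read at ex 485/em 525 nm over a concentration range, triplicate points. EC50 given as mean ± SEM of n experiments.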

SMILES	EC50 [µM]
N[C@@H](CCP(=O)(O)CC(Cl)C(=O)O)C(=O)O (stereo not given in full)	1
N[C@@H](CCP(=O)(O)/C=C/C(=O)O)C(=O)O	1
N[C@@H](CCP(=O)(O)CCCC(=O)O)C(=O)O	8.5
N[C@@H](CCP(=O)(O)O)C(=O)O	0.13
N[C@@H](CCP(=O)(O)CC(=O)O)C(=O)O	7.4
N[C@@H](CCP(=O)(O)CC(CC(=O)O)C(=O)O)C(=O)O (stereo not given in full)	2.4

The molecules below were run against T4, Metabotropic glutamate receptor 8 (Rattus norvegicus, UniProt P70579) (assay: Agonist activity at rat mGlu8 receptor expressed in HEK293 cells co-transfected with G-protein alpha and EAAC1 assessed as increase in intracellular inositol phosphate accumulation after 1 hr by scintillation counting).
T4 sequence (P70579 whole entry): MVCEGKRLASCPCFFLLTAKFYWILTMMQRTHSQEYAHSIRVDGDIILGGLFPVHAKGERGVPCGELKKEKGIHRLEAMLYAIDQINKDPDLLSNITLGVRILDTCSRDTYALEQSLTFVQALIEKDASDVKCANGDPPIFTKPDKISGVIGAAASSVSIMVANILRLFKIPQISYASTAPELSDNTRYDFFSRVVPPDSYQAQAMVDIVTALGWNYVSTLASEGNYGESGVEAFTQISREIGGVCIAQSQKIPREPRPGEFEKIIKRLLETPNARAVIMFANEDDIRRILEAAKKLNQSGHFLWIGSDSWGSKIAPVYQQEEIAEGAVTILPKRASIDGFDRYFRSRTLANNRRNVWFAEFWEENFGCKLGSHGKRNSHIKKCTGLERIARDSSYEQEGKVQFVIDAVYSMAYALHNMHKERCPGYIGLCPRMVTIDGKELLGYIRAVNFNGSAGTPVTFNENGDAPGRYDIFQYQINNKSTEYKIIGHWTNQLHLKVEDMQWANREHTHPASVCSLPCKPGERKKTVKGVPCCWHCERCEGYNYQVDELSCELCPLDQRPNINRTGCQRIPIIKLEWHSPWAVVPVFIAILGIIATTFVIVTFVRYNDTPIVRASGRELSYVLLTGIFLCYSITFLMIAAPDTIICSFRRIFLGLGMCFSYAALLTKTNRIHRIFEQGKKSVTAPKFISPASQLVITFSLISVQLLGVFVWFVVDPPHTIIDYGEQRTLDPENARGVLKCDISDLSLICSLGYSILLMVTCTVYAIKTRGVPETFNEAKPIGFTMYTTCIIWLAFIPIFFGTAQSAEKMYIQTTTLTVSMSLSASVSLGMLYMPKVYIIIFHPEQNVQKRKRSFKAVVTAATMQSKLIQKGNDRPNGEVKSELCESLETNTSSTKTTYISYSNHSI
Format: functional, cell-based
Method in brief: as §1

SMILES	EC50 [µM]
N[C@@H](CCP(=O)(O)CC(Cl)C(=O)O)C(=O)O (stereo not given in full)	8.1
N[C@@H](CCP(=O)(O)/C=C/C(=O)O)C(=O)O	7.2
N[C@@H](CCP(=O)(O)CCCC(=O)O)C(=O)O	19
N[C@@H](CCP(=O)(O)CCP(=O)(O)O)C(=O)O	48
N[C@@H](CCP(=O)(O)O)C(=O)O	0.24
N[C@@H](CCP(=O)(O)CC(=O)O)C(=O)O	0.91
CC(CP(=O)(O)CC[C@H](N)C(=O)O)C(=O)O (stereo not given in full)	53
N[C@@H](CCP(=O)(O)C(O)C1CC1C(=O)O)C(=O)O (single isomer, unassigned)	91
NC(CCP(=O)(O)CCC(=O)O)C(=O)O (racemic)	20
N[C@@H](CCP(=O)(O)CC(CC(=O)O)C(=O)O)C(=O)O (stereo not given in full)	38
N[C@@]1(C(=O)O)C[C@H](C(=O)O)[C@H](C(=O)O)C1	5.1

These molecules were tested against T4, Metabotropic glutamate receptor 8 (assay: Agonist activity at rat mGlu8 receptor expressed in HEK293 cells co-transfected with G-protein alpha and EAAC1 assessed as increase in intracellular calcium level after 1 hr by fluorescence microplate reader).
Format: functional, cell-based
Method in brief: as §4

SMILES	EC50 [µM]
N[C@@H](CCP(=O)(O)CC(Cl)C(=O)O)C(=O)O (stereo not given in full)	8.3
N[C@@H](CCP(=O)(O)/C=C/C(=O)O)C(=O)O	5.1
N[C@@H](CCP(=O)(O)CCCC(=O)O)C(=O)O	18
N[C@@H](CCP(=O)(O)O)C(=O)O	0.3
N[C@@H](CCP(=O)(O)CC(=O)O)C(=O)O	2.7
N[C@@H](CCP(=O)(O)CC(CC(=O)O)C(=O)O)C(=O)O (stereo not given in full)	3.5

The molecules below were run against Metabotropic glutamate receptor 1 (Rattus norvegicus) (UniProt P23385) (assay: Agonist activity at rat mGlu1 receptor expressed in HEK293 cells).
Format: functional, cell-based
Method in brief: (§5)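 Receptor transiently electroporated into HEK293 cells (DMEM, 10% FCS, penicillin/streptomycin) with EAAC1 transporter, plated in 96-well plates; tested for agonist or antagonist activity coupled to PLC, read out by IP or Fluo-4 Ca2+ assays.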

SMILES	Activity
N[C@@H](CCP(=O)(O)CC(Cl)C(=O)O)C(=O)O (stereo not given in full)	inactive
N[C@@H](CCP(=O)(O)/C=C/C(=O)O)C(=O)O	inactive
N[C@@H](CCP(=O)(O)CCCC(=O)O)C(=O)O	inactive
N[C@@H](CCP(=O)(O)CC(=O)O)C(=O)O	inactive
N[C@@H](CCP(=O)(O)CC(CC(=O)O)C(=O)O)C(=O)O (stereo not given in full)	inactive

These molecules were tested against T3, Metabotropic glutamate receptor 6 (assay: Agonist activity at rat mGlu6 receptor expressed in HEK293 cells co-transfected with G-protein alpha and EAAC1 assessed as increase in intracellular calcium level after 1 hr by fluorescence microplate reader).
Format: functional, cell-based
Method in brief: as §4

SMILES	EC50 [µM]
N[C@@H](CCP(=O)(O)CC(Cl)C(=O)O)C(=O)O (stereo not given in full)	8.9
N[C@@H](CCP(=O)(O)/C=C/C(=O)O)C(=O)O	1.1
N[C@@H](CCP(=O)(O)CCCC(=O)O)C(=O)O	44
N[C@@H](CCP(=O)(O)O)C(=O)O	1
N[C@@H](CCP(=O)(O)CC(=O)O)C(=O)O	> 100
N[C@@H](CCP(=O)(O)CC(CC(=O)O)C(=O)O)C(=O)O (stereo not given in full)	42

Each molecule was assayed against Metabotropic glutamate receptor 2 (Rattus norvegicus, UniProt P31421) (assay: Agonist activity at rat mGlu2 receptor expressed in HEK293 cells assessed as increase in intracellular calcium level after 1 hr by fluorescence microplate reader).
Chain of Metabotropic glutamate receptor 2 (P31421 whole entry): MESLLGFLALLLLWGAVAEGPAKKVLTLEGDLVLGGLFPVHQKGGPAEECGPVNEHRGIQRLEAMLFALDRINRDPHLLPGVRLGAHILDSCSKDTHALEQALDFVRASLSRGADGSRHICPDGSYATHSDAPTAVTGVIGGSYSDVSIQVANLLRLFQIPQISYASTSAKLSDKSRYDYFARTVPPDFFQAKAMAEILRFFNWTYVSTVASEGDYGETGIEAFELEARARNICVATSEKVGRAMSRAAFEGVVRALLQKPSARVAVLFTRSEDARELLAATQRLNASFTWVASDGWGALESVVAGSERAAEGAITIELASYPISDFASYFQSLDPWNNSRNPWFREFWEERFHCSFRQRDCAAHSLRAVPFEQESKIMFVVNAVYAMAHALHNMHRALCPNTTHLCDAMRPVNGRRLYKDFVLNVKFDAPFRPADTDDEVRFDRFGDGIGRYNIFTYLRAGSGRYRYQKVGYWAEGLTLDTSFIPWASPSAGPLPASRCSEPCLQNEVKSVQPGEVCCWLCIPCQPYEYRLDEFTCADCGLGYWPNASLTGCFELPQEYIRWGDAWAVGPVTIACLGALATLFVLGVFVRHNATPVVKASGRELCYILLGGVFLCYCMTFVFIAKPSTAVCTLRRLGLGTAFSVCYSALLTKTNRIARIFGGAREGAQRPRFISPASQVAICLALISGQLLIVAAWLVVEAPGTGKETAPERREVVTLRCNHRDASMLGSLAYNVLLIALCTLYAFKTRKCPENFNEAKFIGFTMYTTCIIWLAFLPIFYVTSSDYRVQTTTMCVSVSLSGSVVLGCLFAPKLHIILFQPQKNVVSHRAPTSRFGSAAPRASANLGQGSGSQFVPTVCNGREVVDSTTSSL
Format: functional, cell-based
Method in brief: as §4

SMILES	EC50 [µM]
N[C@@H](CCP(=O)(O)CC(Cl)C(=O)O)C(=O)O (stereo not given in full)	49
N[C@@H](CCP(=O)(O)/C=C/C(=O)O)C(=O)O	6.7
N[C@@H](CCP(=O)(O)CC(=O)O)C(=O)O	57
NC(CCP(=O)(O)CCC(=O)O)C(=O)O (racemic)	52

Each molecule was assayed against Metabotropic glutamate receptor 5 (Rattus norvegicus) (UniProt P31424) (assay: Agonist activity at rat mGlu5 receptor expressed in HEK293 cells).
Format: functional, cell-based
Method in brief: as §5

SMILES	Activity
N[C@@H](CCP(=O)(O)CC(Cl)C(=O)O)C(=O)O (stereo not given in full)	inactive
N[C@@H](CCP(=O)(O)/C=C/C(=O)O)C(=O)O	inactive
N[C@@H](CCP(=O)(O)CCCC(=O)O)C(=O)O	inactive
N[C@@H](CCP(=O)(O)CC(=O)O)C(=O)O	inactive
N[C@@H](CCP(=O)(O)CC(CC(=O)O)C(=O)O)C(=O)O (stereo not given in full)	inactive

Species: Rattus norvegicus
Test: Selectivity ratio of EC50 for rat mGlu8 receptor to EC50 for rat mGlu4 receptor

SMILES	Ratio EC50
N[C@@H](CCP(=O)(O)CC(Cl)C(=O)O)C(=O)O (stereo not given in full)	8

The molecules below were run against Metabotropic glutamate receptor 7 (Rattus norvegicus) (UniProt P35400) (assay: (§6) Agonist activity at rat mGlu7 receptor expressed in HEK293 cells co-transfected with G-protein alpha and EAAC1 assessed as increase in intracellular calcium level after 1 hr by fluorescence microplate reader).
Format: functional, cell-based
Method in brief: (§7)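 Rat mGlu7 electroporated into HEK293 cells with a chimeric G-protein α subunit and EAAC1. Cells were grown 24 h on polyornithine in glutamate/glutamine-free medium, then loaded with Fluo-4 AM in HBSS with 2.5 mM probenecid for 1 h at 37 °C and washed. Agonist was added 20 s into recording, and fluorescence was read at ex 485/em 525 nm. Points were run in triplicate across a concentration series to give EC50.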

SMILES	Activity
N[C@@H](CCP(=O)(O)CCCC(=O)O)C(=O)O	inactive
N[C@@H](CCP(=O)(O)CC(=O)O)C(=O)O	inactive
N[C@@H](CCP(=O)(O)CC(CC(=O)O)C(=O)O)C(=O)O (stereo not given in full)	inactive

The molecules below were run against T2, Metabotropic glutamate receptor 7 (assay: as §6).
Format: functional, cell-based
Method in brief: as §7

SMILES	EC50 [µM]
N[C@@H](CCP(=O)(O)CC(Cl)C(=O)O)C(=O)O (stereo not given in full)	> 100
N[C@@H](CCP(=O)(O)/C=C/C(=O)O)C(=O)O	43
N[C@@H](CCP(=O)(O)O)C(=O)O	249
